Screening data: PubChem BioAssay, several laboratories
A selection: hits, their analogues and other compounds. The true share with any hit is near 4.9%.
STAT1 inh: reduces IFN-gamma driven STAT1 reporter signal; NIH 3T3 STAT1-luciferase reporter, luminescence; inhibition, % at 5.5 µM; actives 0.35% (n = 200,000); AID 920;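 active = inhibition above a set limit, the mean inhibition across all tested compounds plus 3 SD, cut at about 34% in these data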
STAT1 act: activators of IFN-gamma induced STAT1 signaling | AID 932 | NIH 3T3 STAT1-luciferase reporter, luminescence; 100% = IFN-gamma alone, no compound | activation (% of control), % at 5.5 µM | actives 2.6% (n = 200,000);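 active = activation above the screen-wide mean activation plus 3 SD, cut at about 130% in these data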
APP 5'UTR act: APP 5'UTR luciferase reporter activation; SH-SY5Y APP 5'UTR luciferase reporter, luminescence; zero percent = DMSO vehicle wells; activation, % at 2 µM; actives 1% (n = 190,000); AID 1276;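 active = activation above a set limit, based on mean plus 3 SD of controls, cut at about 140% in these data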
NF-kB neuron act: NF-kB expression increase, human neuronal cells; actives 1.6% (n = 190,000); fold change at 12.5 µM; NF-kB reporter expression; stronger effect = higher value; in the data active = fold change above about 3.3
STAT3 inh: STAT3 signaling inhibition. U3A cells, IL-6 STAT3-luciferase reporter, luminescence; host cell line lacks STAT1. inhibition, % at 5.5 µM. actives 0.89% (n = 190,000);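 active = inhibition above the mean inhibition across all screened compounds plus 3 SD, cut at about 44% in these data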
STAT3 act: activators of IL-6 induced STAT3 signaling; U3A cells, IL-6 STAT3-luciferase reporter, luminescence; 100% = signal with IL-6 EC80 alone; activation (% of control), % at 5.6 µM; actives 0.91% (n = 190,000);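 active = activation above the screen-wide mean of compound activation plus 3 SD, cut at about 130% in these data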
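Material: STAT1-lacking human U3A cells, STAT3 luciferase reporter | Benchmarks: IL-6-only wells as 100% reference | Probe or stimulus: IL-6 (33 ng/mL) | Timing: Compound 1 h, then IL-6 6 h at 37 °C | Detection: Luminescence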
A number is an active result; i = inactive; nt = not tested or not shown.

SMILES	STAT1 inh	STAT1 act	APP 5'UTR act	NF-kB neuron act	STAT3 inh	STAT3 act
O=C(NC1CCCCC1)C1CC(=O)N(c2cccc([N+](=O)[O-])c2)C1 (centres undefined)	i	i	i	i	i	i
c1cncc(Nc2nc(-c3cccs3)cs2)c1	i	132	i	i	i	141
CC(=O)Nc1cc(OC(C)=O)c2nonc2c1OC(C)=O	95	i	i	nt	i	i
O=C(CCS(=O)(=O)c1ccccc1)Nc1cccc(-c2nc3ccccc3s2)c1	i	i	i	3.7	i	i
COc1ccc(CNc2ccc(C)c(C)c2)cc1	i	129.6	i	i	i	i
CCc1ccccc1N(CC(=O)N1CCN(c2ccccc2)CC1)S(C)(=O)=O	i	i	i	i	i	i
Cc1ccc2cc(C=O)c(N(C)C)nc2c1	i	i	i	i	i	134
OC(CN1CCN(c2cccc(C(F)(F)F)c2)CC1)c1c[nH]c2ccccc12 (centres undefined)	i	i	i	i	i	134.9
O=C1NC(=O)/C(=C\c2ccc(Oc3cnccn3)cc2)S1	i	140	i	i	i	i
CN(C)S(=O)(=O)c1cc(NC(=O)CN2CCN(c3ccccc3O)CC2)ccc1Cl	i	i	i	i	i	i
O=C(/C=C/c1nc2ccccc2s1)N1CCCCCC1	i	131.7	i	i	i	i
CN(C)/C=N/S(=O)(=O)c1cccn1-c1ncc(C(F)(F)F)cc1Cl	i	i	i	i	i	i
O=C(NNc1nc2cc3c(cc2s1)OCCO3)c1ccc(F)cc1	i	i	i	i	i	i
CC(C)(C)C(=O)Cn1ncc(Br)c(Br)c1=O	i	i	i	i	i	i
CC(=O)NCCN=C(C)c1sc2ccccc2c1O	i	i	i	i	i	i
Cc1ccc(NC(=O)C2OCCc3ccccc32)cc1 (centres undefined)	i	i	i	i	i	i
Cn1nc(CC(=O)N2CCN(c3ccccc3)CC2)c2ccccc2c1=O	i	i	i	i	i	i
COc1ccc(S(=O)(=O)N/N=c2\oc3c(OC)cccc3cc2S(=O)(=O)c2ccc(C)cc2)cc1OC	i	i	i	i	i	i
O=C(O)Cn1ncc2ccccc2c1=O	i	i	i	i	i	i
Cc1ccccc1-n1c(SCC(=O)c2cc(C)n(C)c2C)nnc1-c1ccncc1	i	i	i	i	i	i
C/C(CC(=O)Nc1c(C)cc(C)cc1C)=N\NC(=O)OC(C)(C)C	i	i	i	i	i	i
O=[N+]([O-])c1cc(/C=N/O)ccc1Oc1ccccc1Cl	i	131.4	i	i	i	i
Cc1ccccc1C(=O)Nc1ccc(N2CCCC2)cc1	i	131.4	i	i	i	i
Cc1ccn2cc(-c3ccc(NS(=O)(=O)c4ccccc4)cc3)nc2c1	i	130	i	i	i	i
Cc1nn(-c2cccc([N+](=O)[O-])c2)c(N)c1-c1ccccc1	i	142	i	i	i	i
SMILES	STAT1 inh	STAT1 act	APP 5'UTR act	NF-kB neuron act	STAT3 inh	STAT3 act
Fc1ccccc1Nc1n[nH]c(=S)s1	i	i	i	i	i	i
COc1ccc(-c2cn3cccc(C)c3n2)cc1F	i	145	i	6.1	i	i
Cc1ccn2cc(-c3ccc(NC(=O)c4ccco4)cc3)nc2c1	i	135	139	i	i	i
C(=N\Nc1ccccn1)/c1ccc(N2CCOCC2)cc1	i	i	i	4.5	i	i
O=c1cc(-c2ccc3c(c2)OCCO3)oc2ccc(Cl)cc12	i	142	214	7.2	i	i
COc1ccc(NC(=O)C(OC)c2ccccc2)cc1Cl (centres undefined)	i	i	i	i	i	i
COc1ccc(CNc2nc3nc(C)cc(C)n3n2)cc1	i	i	i	i	i	i
Cc1c(CN(C)C)c2c(n1C)C(=O)c1ccc(Br)cc1-2	i	i	i	3.3	i	i
O=C(COC(=O)c1n[nH]c2ccccc12)Nc1cccc(S(=O)(=O)N2CCOCC2)c1	i	i	i	i	i	i
c1cc2c(cc1-c1csc(NNC3=NCCCCC3)n1)OCCO2	i	144	i	i	i	i
O=C(NC(=S)Nc1ccc(N2CCCCC2)cc1)c1ccco1	i	131.8	i	i	i	i
CC(=O)Nc1cc(-c2ccc(Cl)cc2)[nH]n1	i	144	i	i	i	i
Cc1ccc(Nc2nnc(SC3CCOC3=O)s2)c(C)c1 (centres undefined)	i	i	i	i	i	i
CCOc1ccc(-c2cn(-c3ccc(OC)cc3)c(SC)n2)cc1	i	144	i	3.8	i	i
O=C(Nc1ccc(N2CCCCC2)cc1)c1ccc2ccccc2n1	i	143.8	i	i	i	i
C/C(=N/OCO/N=C(\C)c1ccccc1)c1ccccc1	i	i	i	i	i	i
CC(C)Oc1ccc(NC(=O)Oc2ccccc2)cc1	i	130	i	i	i	i
CC(C)OC(=O)CSc1nc2cc3c(cc2cc1C#N)OCO3	i	i	i	i	i	i
Cc1cc(NC(=O)CN(C)C)c([N+](=O)[O-])cc1C	i	i	i	i	i	i
CCCOc1ccc(OCCSc2ncccn2)cc1	i	135	i	4.2	i	i
COc1ccc(C(=O)NNC2=NCCCCC2)cc1	i	i	i	i	i	i
Nc1nc2c(Cl)cc(Cl)cc2s1	i	i	i	i	i	i
Cc1ccc(O)c(C=Nc2cc(C)ccc2O)c1	i	i	i	i	i	i
Fc1ccccc1CSc1ccc(-c2ccco2)nn1	i	i	i	4.9	i	i
Cc1ccccc1NC(=O)c1c2c(nc3ccccc13)CCC2	i	i	i	i	i	i
SMILES	STAT1 inh	STAT1 act	APP 5'UTR act	NF-kB neuron act	STAT3 inh	STAT3 act
Cc1ccc(C=Nc2ccccc2C(N)=O)o1	i	134.6	i	i	i	i
Cn1c(CSc2nc3ccccc3s2)nc2ccccc21	i	141.5	i	i	i	i
COc1ccccc1/C=N/NC(=O)Cn1cnc([N+](=O)[O-])n1	i	i	i	i	i	i
CCCCc1cc(=O)oc2cc(O)ccc12	i	i	i	i	i	i
CN(c1ccc(O)cc1)c1nc(-c2cccs2)cs1	i	141	173	7	i	i
O=C(N/N=C/c1ccccn1)c1cccc([N+](=O)[O-])c1	i	i	i	i	i	i
O=C(NCc1ccco1)c1cc(-c2ccccc2)on1	i	131	i	4.5	i	i
CC(=O)Nc1ccc(Oc2ccc(-c3noc(C)n3)cc2)cc1	i	i	i	i	i	i
Cc1ccc(N2CS(=O)(=O)/C(=C/N(C)C)C2=O)cc1	i	150.3	i	i	i	i
CC(=Nc1cccc(C)c1)c1sc2ccccc2c1O	i	170	137	6	i	138
